From PubChem BioAssay AID2378 (NMMLSC, 2010)

Target: Cell division control protein 42 homolog (Homo sapiens) (UniProt P60953)
Experiment: compound effect on Cdc42 GTP saturation binding, late-stage follow-up, mechanism study for Ras-family GTPase inhibitor project, biochemical, EDTA buffer, varying GTP (AID 2378)
Conditions: GST-Cdc42 beads, BODIPY-GTP binding, flow cytometry
How it was run: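 Test system: GST-Cdc42 on glutathione beads / Quantity: 4 µM GST-Cdc42 for bead loading / Doses: 10 µM compound, single dose / Times: 4 °C overnight capture, 2 min pre-incubation / Technique: flow cytometry measurement of bead-associated BODIPY-GTP fluorescence / Read-out basis: Bmax and Kd from one-site binding fit / Controls: DMSO vehicle reference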

Sequence of Cell division control protein 42 homolog (Homo sapiens) (P60953 whole entry, looked up): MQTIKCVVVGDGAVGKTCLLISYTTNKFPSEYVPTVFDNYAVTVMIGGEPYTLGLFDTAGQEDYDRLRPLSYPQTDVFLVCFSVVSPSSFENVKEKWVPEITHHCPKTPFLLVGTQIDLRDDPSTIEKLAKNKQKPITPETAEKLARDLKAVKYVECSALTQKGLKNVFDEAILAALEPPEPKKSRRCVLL

A Bmax with compound (at 10 µM, stronger effect = lower value) of 19800 and a Kd (measured here: GTP Kd with compound) of 0.0464 µM were found for `COc1ccc(C2CC(c3ccccc3)=NN2c2ccc(S(N)(=O)=O)cc2)cc1` (configuration not stated) in this work.
